Experimental data published in ChEMBL document CHEMBL1165845, “Synthesis and biological evaluation of analogues of a novel inhibitor of beta-amyloid secretion” (J Med Chem, 2010).

tested on: H4; assay: Induction of alpha-secretase-mediated reduction in amyloid beta secretion in human H4 cells expressing wild type betaAPP695 at 10 uM after 24 hrs […] relative to control; type: cell-based; parameters: scale not given: the % may be the effect or the level left; settings: not given
Outline: (§1)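 Serum-starved H4βAPP695wt cells are treated for 24 h with drug in DMSO (0.02% DMSO vehicle control). Total Aβ in conditioned medium is measured by sandwich ELISA with 6E10 capture and 4G8 detection, normalized to lysate protein by BCA. Cytotoxicity is read as total cell protein. Quadruplicate wells in 1-4 independent experiments give the % decrease versus vehicle.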

First: O=C(NCCS(=O)(=O)Cc1cccc(O)c1)c1c(Cl)cccc1Cl
Second: COc1cccc(CS(=O)(=O)CCNC(=O)c2c(Cl)cccc2Cl)c1
The Activity of the first is lower: -10.1% for the first, 5.3% for the second.

Going from `O=C(NCCSCc1cccc([N+](=O)[O-])c1)c1c(Cl)cccc1Cl` to `O=C(NCCSCc1cccc(F)c1)c1c(Cl)cccc1Cl`, the Activity falls from 58.5% to 10.2%.

First: CC(C)(CNC(=O)c1c(Cl)cccc1Cl)SCc1ccc(F)cc1
Second: O=C(NCCSCc1ccc(Cl)cc1)c1c(Cl)cccc1Cl
The Activity of the first is higher: 37% for the first, 21.8% for the second.

Going from `N#Cc1c(Cl)cccc1CSCCNC(=O)c1c(Cl)cccc1Cl` to `O=Cc1cccc(CSCCNC(=O)c2c(Cl)cccc2Cl)c1`, the Activity falls from 48.7% to 19.9%.

Compared with `O=C(NCC[S+]([O-])Cc1cccc(Cl)c1)c1c(Cl)cccc1Cl` (stereo not drawn), `O=C(NCC[S+]([O-])Cc1cccc(O)c1)c1c(Cl)cccc1Cl` (stereo not drawn) is lower in Activity: 4% for the first, -23.7% for the second.

Compared with `NC(=O)c1cccc(CSCCNC(=O)c2c(Cl)cccc2Cl)c1`, `O=C(O)c1cccc(CSCCNC(=O)c2c(Cl)cccc2Cl)c1` is lower in Activity: 6.2% for the first, -11.4% for the second.

Going from `O=C(NCCSCc1cccc(Cl)c1)c1c(C(F)(F)F)cccc1C(F)(F)F` to `O=C(NCCSCc1cccc(Cl)c1)c1c(Br)cccc1Br`, the Activity rises from 6.2% to 74.2%.

First: O=C(NCCSCc1ccccc1Cl)c1ccccc1Cl
Second: O=C(NCCSCc1cccc(Cl)c1)c1ccccc1Cl
The Activity of the first is lower: 4% for the first, 4.7% for the second.

Going from `O=C(NCCSCc1cccc(Cl)c1)c1ccc(F)cc1` to `COc1cccc(OC)c1C(=O)NCCSCc1cccc(Cl)c1`, the Activity falls from 6.4% to -13.1%.

Going from `O=C(NCCOCc1ccccc1)c1ccccc1Cl` to `O=C(NCCSCc1ccccc1)c1ccccc1`, the Activity falls from 10.3% to -5.7%.

Compared with `COc1cccc(CSCCNC(=O)c2c(Cl)cccc2OC)c1`, `COc1cccc(CSCCNC(=O)c2c(OC)cccc2OC)c1` is higher in Activity: -2.9% for the first, 6.2% for the second.

Going from `O=C(NCCSCc1cccc(Cl)c1)c1c([N+](=O)[O-])cccc1[N+](=O)[O-]` to `O=C(NCCSCc1cccc(O)c1)c1c(O)cccc1O`, the Activity falls from 28.8% to -22.5%.

First: COc1cc(CSCCNC(=O)c2c(Cl)cccc2Cl)cc(OC)c1
Second: O=C(NCCSCc1cc(O)cc(O)c1)c1c(Cl)cccc1Cl
The Activity of the first is higher: 47.9% for the first, 3.1% for the second.

First: O=C(NCCSCc1cccc(F)c1)c1c(F)cccc1F
Second: CCOC(=O)c1cccc(CSCCNC(=O)c2c(Cl)cccc2Cl)c1
The Activity of the first is lower: -16.8% for the first, 3% for the second.

Compared with `O=C(NCCCCNC(=O)c1c(Cl)cccc1Cl)c1c(Cl)cccc1Cl`, `COCCCNC(=O)c1c(Cl)cccc1Cl` is higher in Activity: 4% for the first, 6.9% for the second.

Going from `CCN(CC)CCCNC(=O)c1c(Cl)cccc1Cl` to `O=C(NCCSCc1ccc(Cl)c(Cl)c1)c1ccc(Cl)cc1Cl`, the Activity falls from 5.1% to 4.3%.

Going from `O=C(NCCCCNC(=O)c1ccccc1Br)c1ccccc1Br` to `Clc1cccc(CSCCNCc2c(Cl)cccc2Cl)c1`, the Activity rises from 7.9% to 45.2%.

tested on: H4; assay: Induction of alpha-secretase-mediated reduction in amyloid beta secretion in human H4 cells expressing wild type betaAPP695 at 30 uM after 24 hrs […] relative to control; type: cell-based; parameters: scale not given: the % may be the effect or the level left; settings: not given; outline: as §1

Compared with `O=C(NCCS(=O)(=O)Cc1cccc(O)c1)c1c(Cl)cccc1Cl`, `COc1cccc(CS(=O)(=O)CCNC(=O)c2c(Cl)cccc2Cl)c1` is lower in Activity: 9.6% for the first, 4.9% for the second.

First: O=C(NCCSCc1cccc([N+](=O)[O-])c1)c1c(Cl)cccc1Cl
Second: O=C(NCCSCc1cccc(F)c1)c1c(Cl)cccc1Cl
The Activity of the first is higher: 72.5% for the first, 36.1% for the second.

First: N#Cc1c(Cl)cccc1CSCCNC(=O)c1c(Cl)cccc1Cl
Second: O=C(NCCSCc1ccc(Cl)cc1)c1c(Cl)cccc1Cl
The Activity of the first is higher: 52.3% for the first, 36.5% for the second.

Going from `O=C(NCC[S+]([O-])Cc1cccc(Cl)c1)c1c(Cl)cccc1Cl` (stereo not drawn) to `O=C(NCC[S+]([O-])Cc1cccc(O)c1)c1c(Cl)cccc1Cl` (stereo not drawn), the Activity rises from -16.5% to 15.9%.

First: NC(=O)c1cccc(CSCCNC(=O)c2c(Cl)cccc2Cl)c1
Second: O=C(O)c1cccc(CSCCNC(=O)c2c(Cl)cccc2Cl)c1
The Activity of the first is higher: 32.3% for the first, -3.8% for the second.

Going from `O=C(NCCSCc1cccc(Cl)c1)c1c(C(F)(F)F)cccc1C(F)(F)F` to `O=C(NCCSCc1cccc(Cl)c1)c1c(Br)cccc1Br`, the Activity rises from 13.5% to 83.4%.

First: COc1cccc(CSCCNC(=O)c2c(Cl)cccc2OC)c1
Second: COc1cccc(CSCCNC(=O)c2c(OC)cccc2OC)c1
The Activity of the first is lower: -4.7% for the first, -0.6% for the second.

First: O=C(NCCSCc1cccc(Cl)c1)c1c([N+](=O)[O-])cccc1[N+](=O)[O-]
Second: COc1cccc(OC)c1C(=O)NCCSCc1cccc(Cl)c1
The Activity of the first is higher: 52.9% for the first, 11.2% for the second.

Compared with `COc1cc(CSCCNC(=O)c2c(Cl)cccc2Cl)cc(OC)c1`, `O=C(NCCSCc1cc(O)cc(O)c1)c1c(Cl)cccc1Cl` is lower in Activity: 80.4% for the first, 17.2% for the second.

First: O=C(NCCSCc1cccc(F)c1)c1c(F)cccc1F
Second: O=C(NCCSCc1cccc(O)c1)c1c(O)cccc1O
The Activity of the first is higher: -15.5% for the first, -25.2% for the second.

First: O=Cc1cccc(CSCCNC(=O)c2c(Cl)cccc2Cl)c1
Second: CCOC(=O)c1cccc(CSCCNC(=O)c2c(Cl)cccc2Cl)c1
The Activity of the first is higher: 36.4% for the first, 10.1% for the second.

Compared with `Clc1cccc(CSCCNCc2c(Cl)cccc2Cl)c1`, `O=C(NCCSCc1ccccc1)c1ccccc1` is lower in Activity: 45.6% for the first, 5.5% for the second.

tested on: H4; assay: Cytotoxicity against human H4 cells expressing wild type betaAPP695 assessed as decrease in cell protein at 10 uM after 24 hrs; type: cell-based; parameters: scale not given: the % may be the effect or the level left; settings: h4, 24 h; outline: as §1

Compared with `O=C(NCCS(=O)(=O)Cc1cccc(O)c1)c1c(Cl)cccc1Cl`, `COc1cccc(CS(=O)(=O)CCNC(=O)c2c(Cl)cccc2Cl)c1` is lower in Activity: 7.7% for the first, 1.2% for the second.

Compared with `O=C(NCCSCc1cccc([N+](=O)[O-])c1)c1c(Cl)cccc1Cl`, `O=C(NCCSCc1cccc(F)c1)c1c(Cl)cccc1Cl` is lower in Activity: 7.5% for the first, 2.6% for the second.

Going from `N#Cc1c(Cl)cccc1CSCCNC(=O)c1c(Cl)cccc1Cl` to `O=C(NCCSCc1ccc(Cl)cc1)c1c(Cl)cccc1Cl`, the Activity falls from 3.5% to -6.4%.

Going from `O=C(NCC[S+]([O-])Cc1cccc(Cl)c1)c1c(Cl)cccc1Cl` (stereo not drawn) to `O=C(NCC[S+]([O-])Cc1cccc(O)c1)c1c(Cl)cccc1Cl` (stereo not drawn), the Activity rises from -4.9% to 2.8%.

Compared with `NC(=O)c1cccc(CSCCNC(=O)c2c(Cl)cccc2Cl)c1`, `O=C(O)c1cccc(CSCCNC(=O)c2c(Cl)cccc2Cl)c1` is higher in Activity: -2.8% for the first, 7.1% for the second.

Going from `O=C(NCCSCc1cccc(Cl)c1)c1c(C(F)(F)F)cccc1C(F)(F)F` to `O=C(NCCSCc1cccc(Cl)c1)c1c(Br)cccc1Br`, the Activity rises from -4.2% to 6.7%.

Compared with `COc1cccc(CSCCNC(=O)c2c(Cl)cccc2OC)c1`, `COc1cccc(CSCCNC(=O)c2c(OC)cccc2OC)c1` is lower in Activity: 1.9% for the first, 0.5% for the second.

First: O=C(NCCSCc1cccc(Cl)c1)c1c([N+](=O)[O-])cccc1[N+](=O)[O-]
Second: COc1cccc(OC)c1C(=O)NCCSCc1cccc(Cl)c1
The Activity of the first is lower: 0.1% for the first, 7.1% for the second.

Going from `COc1cc(CSCCNC(=O)c2c(Cl)cccc2Cl)cc(OC)c1` to `O=C(NCCSCc1cc(O)cc(O)c1)c1c(Cl)cccc1Cl`, the Activity falls from 2% to -0.4%.

Compared with `O=C(NCCSCc1cccc(F)c1)c1c(F)cccc1F`, `O=C(NCCSCc1cccc(O)c1)c1c(O)cccc1O` is higher in Activity: 0.1% for the first, 10.5% for the second.

Going from `O=Cc1cccc(CSCCNC(=O)c2c(Cl)cccc2Cl)c1` to `N=C(NO)c1cccc(CSCCNC(=O)c2c(Cl)cccc2Cl)c1`, the Activity rises from 1.5% to 9.2%.

First: Clc1cccc(CSCCNCc2c(Cl)cccc2Cl)c1
Second: CCOC(=O)c1cccc(CSCCNC(=O)c2c(Cl)cccc2Cl)c1
The Activity of the first is lower: -3.6% for the first, 5.8% for the second.

`O=C(NCCSCc1ccccc1)c1ccccc1` showed an Activity of 0.7%.

tested on: H4; assay: Cytotoxicity against human H4 cells expressing wild type betaAPP695 assessed as decrease in cell protein at 30 uM after 24 hrs; type: cell-based; parameters: scale not given: the % may be the effect or the level left; settings: h4, 24 h; outline: as §1

First: O=C(NCCS(=O)(=O)Cc1cccc(O)c1)c1c(Cl)cccc1Cl
Second: COc1cccc(CS(=O)(=O)CCNC(=O)c2c(Cl)cccc2Cl)c1
The Activity of the first is lower: 4.4% for the first, 8.9% for the second.

Going from `O=C(NCCSCc1cccc([N+](=O)[O-])c1)c1c(Cl)cccc1Cl` to `O=C(NCCSCc1cccc(F)c1)c1c(Cl)cccc1Cl`, the Activity falls from 24.6% to 3.7%.

Compared with `N#Cc1c(Cl)cccc1CSCCNC(=O)c1c(Cl)cccc1Cl`, `O=C(NCCSCc1ccc(Cl)cc1)c1c(Cl)cccc1Cl` is higher in Activity: 1.3% for the first, 3% for the second.

First: O=C(NCC[S+]([O-])Cc1cccc(Cl)c1)c1c(Cl)cccc1Cl (stereo not drawn)
Second: O=C(NCC[S+]([O-])Cc1cccc(O)c1)c1c(Cl)cccc1Cl (stereo not drawn)
The Activity of the first is higher: 7.3% for the first, 4.4% for the second.

First: NC(=O)c1cccc(CSCCNC(=O)c2c(Cl)cccc2Cl)c1
Second: O=C(O)c1cccc(CSCCNC(=O)c2c(Cl)cccc2Cl)c1
The Activity of the first is lower: -8.6% for the first, 3.2% for the second.

Going from `O=C(NCCSCc1cccc(Cl)c1)c1c(C(F)(F)F)cccc1C(F)(F)F` to `O=C(NCCSCc1cccc(Cl)c1)c1c(Br)cccc1Br`, the Activity rises from -0.4% to 20.8%.

First: COc1cccc(CSCCNC(=O)c2c(Cl)cccc2OC)c1
Second: COc1cccc(CSCCNC(=O)c2c(OC)cccc2OC)c1
The Activity of the first is higher: 9.3% for the first, 3.9% for the second.

Going from `O=C(NCCSCc1cccc(Cl)c1)c1c([N+](=O)[O-])cccc1[N+](=O)[O-]` to `COc1cccc(OC)c1C(=O)NCCSCc1cccc(Cl)c1`, the Activity falls from 17.8% to -0.6%.

Compared with `COc1cc(CSCCNC(=O)c2c(Cl)cccc2Cl)cc(OC)c1`, `O=C(NCCSCc1cc(O)cc(O)c1)c1c(Cl)cccc1Cl` is higher in Activity: -8.7% for the first, -0.7% for the second.

Compared with `O=C(NCCSCc1cccc(F)c1)c1c(F)cccc1F`, `O=C(NCCSCc1cccc(O)c1)c1c(O)cccc1O` is higher in Activity: 1.8% for the first, 14.3% for the second.

First: O=Cc1cccc(CSCCNC(=O)c2c(Cl)cccc2Cl)c1
Second: N=C(NO)c1cccc(CSCCNC(=O)c2c(Cl)cccc2Cl)c1
The Activity of the first is lower: -2.1% for the first, 5.9% for the second.

Compared with `Clc1cccc(CSCCNCc2c(Cl)cccc2Cl)c1`, `CCOC(=O)c1cccc(CSCCNC(=O)c2c(Cl)cccc2Cl)c1` is lower in Activity: 6.6% for the first, 5.4% for the second.

With `O=C(NCCSCc1ccccc1)c1ccccc1` the Activity was -4.1%.
